Test results: ChEMBL document CHEMBL1153229, “The first synthetic agonists of FFA2: Discovery and SAR of phenylacetamides as allosteric modulators” (Bioorg Med Chem Lett, 2010)
The source made the active and inactive calls. The calls are words filed in the database; no cut-off is given here.

Tests used:
[1] = tested on: Rattus norvegicus; experiment: AUC in Sprague-Dawley rat at 0.5 mg/kg, iv; assay type: ADME, organism-based, Plasma; parameters: dose 0.5 mg/kg, route intravenous; conditions: in vivo
Procedure, shortened: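 Male Sprague-Dawley rats dosed 0.5 mg/kg iv.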

[2] = molecular target: C-X-C chemokine receptor type 4 (Homo sapiens) (UniProt P61073); experiment: Agonist activity at CXCR4 up to 30 uM; assay type: functional
C-X-C chemokine receptor type 4 (Homo sapiens), sequence (P61073 whole entry): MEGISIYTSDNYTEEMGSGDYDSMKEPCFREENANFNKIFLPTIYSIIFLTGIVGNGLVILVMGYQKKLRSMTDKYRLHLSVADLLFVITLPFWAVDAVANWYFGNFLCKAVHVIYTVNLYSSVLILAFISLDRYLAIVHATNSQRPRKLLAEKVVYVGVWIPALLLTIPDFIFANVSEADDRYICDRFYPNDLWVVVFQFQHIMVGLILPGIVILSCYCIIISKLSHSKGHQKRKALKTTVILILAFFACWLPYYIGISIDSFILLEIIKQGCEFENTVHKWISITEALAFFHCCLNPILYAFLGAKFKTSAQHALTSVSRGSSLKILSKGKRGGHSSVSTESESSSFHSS

[3] = tested on: Mus musculus; experiment: Reduction in plasma free fatty acid level in overnight fasted wild type C57BL/6 mouse at 20 mg/kg, ip after 15 mins; assay type: functional, organism-based; parameters: dose 20 mg/kg
Procedure, shortened: (§1)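 Male-unspecified C57BL6 mice, wild type or FFA2 knockout, fasted overnight. Given compound or vehicle (10% dimethyl acetamide, 10% ethanol, 30% propylene glycol, 50% saline) ip at 10 ml/kg. Tail blood sampled before and 15 minutes after injection. Plasma FFA measured by enzymatic kit. Ten animals per group; t test.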

[4] = molecular target: C-C chemokine receptor type 2 (Homo sapiens) (UniProt P41597); experiment: Agonist activity at CCR2 up to 30 uM; assay type: functional
C-C chemokine receptor type 2 (Homo sapiens), sequence (P41597 whole entry, looked up): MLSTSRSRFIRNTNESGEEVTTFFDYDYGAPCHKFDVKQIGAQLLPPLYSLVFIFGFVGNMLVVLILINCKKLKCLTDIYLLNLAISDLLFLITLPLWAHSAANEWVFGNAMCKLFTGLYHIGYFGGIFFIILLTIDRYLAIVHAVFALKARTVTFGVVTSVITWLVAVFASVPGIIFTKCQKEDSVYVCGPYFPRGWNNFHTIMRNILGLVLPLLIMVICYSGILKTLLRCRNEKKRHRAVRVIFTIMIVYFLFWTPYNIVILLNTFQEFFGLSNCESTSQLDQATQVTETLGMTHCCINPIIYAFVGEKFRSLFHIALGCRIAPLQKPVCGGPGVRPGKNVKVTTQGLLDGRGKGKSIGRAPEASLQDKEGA

[5] = molecular target: T1, Free fatty acid receptor 2 (Homo sapiens) (UniProt O15552); experiment: Agonist activity at human FFA2 receptor expressed in CHO cells assessed as inhibition of forskolin-induced cAMP production relative to acetate; assay type: functional, cell-based
T1 sequence (whole entry): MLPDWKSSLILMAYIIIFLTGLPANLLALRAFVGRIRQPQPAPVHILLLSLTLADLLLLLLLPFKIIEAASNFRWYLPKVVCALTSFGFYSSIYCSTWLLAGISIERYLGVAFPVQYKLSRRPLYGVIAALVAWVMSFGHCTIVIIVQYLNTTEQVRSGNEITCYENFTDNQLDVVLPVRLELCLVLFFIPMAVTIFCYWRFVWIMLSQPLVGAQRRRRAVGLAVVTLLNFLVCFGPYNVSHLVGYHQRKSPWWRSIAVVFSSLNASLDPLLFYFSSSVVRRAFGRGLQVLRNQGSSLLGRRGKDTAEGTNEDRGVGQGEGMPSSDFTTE
Procedure, shortened: (§2)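 Suspended cells, 10,000 per well, in Hank's balanced salt solution with 25 mM HEPES and 0.01% (w/v) BSA. Stimulated with forskolin (5 μM final) plus serially diluted test ligands, room temperature for 30 min. Antibody and lysis reagents then added, followed by overnight dark incubation with detection solution. Luminescence read (RLU). Efficacy expressed relative to acetate. Means of four experiments.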

[6] = molecular target: T2, Endothelin receptor type B (Homo sapiens) (UniProt P24530); experiment: Agonist activity at ETBR up to 30 uM; assay type: functional
T2 sequence (whole entry): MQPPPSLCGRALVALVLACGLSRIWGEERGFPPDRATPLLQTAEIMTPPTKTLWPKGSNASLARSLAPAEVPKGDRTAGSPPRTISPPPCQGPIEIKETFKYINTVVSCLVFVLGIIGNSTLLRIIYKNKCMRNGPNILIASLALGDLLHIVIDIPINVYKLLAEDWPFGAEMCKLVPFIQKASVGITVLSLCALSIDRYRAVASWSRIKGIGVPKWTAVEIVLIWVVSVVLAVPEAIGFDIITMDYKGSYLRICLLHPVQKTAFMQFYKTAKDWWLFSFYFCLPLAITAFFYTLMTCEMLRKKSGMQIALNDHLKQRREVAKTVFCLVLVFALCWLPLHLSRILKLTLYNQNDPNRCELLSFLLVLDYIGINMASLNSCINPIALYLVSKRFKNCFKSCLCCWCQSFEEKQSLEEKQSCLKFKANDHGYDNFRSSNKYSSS

[7] = molecular target: T3, Free fatty acid receptor 2 (Homo sapiens, UniProt O15552); experiment: Agonist activity at human FFA2 receptor expressed in CHO cells assessed as inhibition of forskolin-induced cAMP production; assay type: functional, cell-based; procedure, shortened: as §2
T3 sequence (O15552 whole entry): T1 sequence (whole entry)

[8] = molecular target: T4, C-C chemokine receptor type 7 (Homo sapiens) (UniProt P32248); experiment: Agonist activity at CCR7 up to 30 uM; assay type: functional
T4 sequence (whole entry): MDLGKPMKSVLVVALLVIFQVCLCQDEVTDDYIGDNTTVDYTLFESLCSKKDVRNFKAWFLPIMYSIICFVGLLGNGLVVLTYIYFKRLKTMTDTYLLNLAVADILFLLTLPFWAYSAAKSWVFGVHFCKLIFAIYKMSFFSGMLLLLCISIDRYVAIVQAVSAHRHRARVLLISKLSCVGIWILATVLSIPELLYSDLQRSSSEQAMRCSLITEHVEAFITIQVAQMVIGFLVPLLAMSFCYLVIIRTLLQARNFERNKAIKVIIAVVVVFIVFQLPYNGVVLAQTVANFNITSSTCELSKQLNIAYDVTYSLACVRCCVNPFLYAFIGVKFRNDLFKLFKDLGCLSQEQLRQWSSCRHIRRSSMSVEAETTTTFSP

[9] = tested on: Mus musculus; experiment: Reduction in plasma free fatty acid level in overnight fasted wild type C57BL/6 mouse at 3 mg/kg, ip after 15 mins; assay type: functional, organism-based; parameters: dose 3 mg/kg; procedure, shortened: as §1
[10] = tested on: 3T3-L1; experiment: Inhibition of lipolysis in mouse 3T3L1 cells; assay type: functional, cell-based
Procedure, shortened: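 Lipolysis measured in 3T3L1 adipocytes across a concentration range of test compound. Sensitivity to pertussis toxin treatment also examined. Means of three experiments.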

[11] = molecular target: Growth hormone secretagogue receptor type 1 (Homo sapiens) (UniProt Q92847); experiment: Agonist activity at GHSR up to 30 uM; assay type: functional
Growth hormone secretagogue receptor type 1 (Homo sapiens), sequence (Q92847 whole entry): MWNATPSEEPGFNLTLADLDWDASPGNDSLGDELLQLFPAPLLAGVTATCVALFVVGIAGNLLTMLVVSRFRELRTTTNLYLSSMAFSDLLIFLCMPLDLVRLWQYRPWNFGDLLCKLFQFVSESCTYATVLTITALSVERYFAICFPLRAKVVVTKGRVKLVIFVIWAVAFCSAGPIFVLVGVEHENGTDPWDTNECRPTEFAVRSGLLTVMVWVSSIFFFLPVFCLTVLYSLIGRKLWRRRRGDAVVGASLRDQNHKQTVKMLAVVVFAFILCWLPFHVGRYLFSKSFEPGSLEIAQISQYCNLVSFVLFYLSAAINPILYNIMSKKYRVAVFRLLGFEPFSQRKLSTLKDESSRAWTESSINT

[12] = AUC in mouse at 5 mg/kg, po; assay type: ADME, organism-based; parameters: dose 5 mg/kg, route oral; conditions: plasma
[13] = molecular target: T5, Free fatty acid receptor 2 (Mus musculus) (UniProt Q8VCK6); experiment: Agonist activity at mouse FFA2 receptor expressed in CHO cells assessed as inhibition of forskolin-induced cAMP production; assay type: functional, cell-based; procedure, shortened: as §2
T5 sequence (whole entry): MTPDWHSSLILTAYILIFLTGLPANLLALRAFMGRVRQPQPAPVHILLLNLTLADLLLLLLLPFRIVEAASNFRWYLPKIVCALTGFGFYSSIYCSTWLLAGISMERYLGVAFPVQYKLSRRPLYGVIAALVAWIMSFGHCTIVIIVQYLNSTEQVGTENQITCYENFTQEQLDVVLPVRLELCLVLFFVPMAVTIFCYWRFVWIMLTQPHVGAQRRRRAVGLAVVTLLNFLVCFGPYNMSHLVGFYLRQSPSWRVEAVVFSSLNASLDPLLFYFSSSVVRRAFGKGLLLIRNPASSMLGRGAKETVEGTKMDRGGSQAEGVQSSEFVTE

[14] = molecular target: T6, C-X-C chemokine receptor type 3 (Homo sapiens) (UniProt P49682); experiment: Agonist activity at CXCR3 up to 30 uM; assay type: functional
T6 sequence (whole entry): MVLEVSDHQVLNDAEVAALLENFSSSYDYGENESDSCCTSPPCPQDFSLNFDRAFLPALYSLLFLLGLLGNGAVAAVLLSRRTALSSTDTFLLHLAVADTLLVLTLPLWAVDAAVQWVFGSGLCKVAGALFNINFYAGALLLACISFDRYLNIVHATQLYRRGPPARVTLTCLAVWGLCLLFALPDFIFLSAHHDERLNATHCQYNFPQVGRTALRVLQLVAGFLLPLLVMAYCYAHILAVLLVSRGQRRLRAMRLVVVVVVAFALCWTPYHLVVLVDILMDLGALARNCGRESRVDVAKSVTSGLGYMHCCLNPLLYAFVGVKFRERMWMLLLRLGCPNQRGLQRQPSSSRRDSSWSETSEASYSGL

[15] = Tmax in mouse at 5 mg/kg, po; assay type: ADME, organism-based; parameters: dose 5 mg/kg, route oral; conditions: in vivo
[16] = tested on: Mus musculus; experiment: Reduction in plasma free fatty acid level in overnight fasted FFA2 knockout C57BL/6 mouse at 3 mg/kg, ip after 15 mins; assay type: functional, organism-based; parameters: dose 3 mg/kg; procedure, shortened: as §1

AUC [1]: 0.194 µg·h/mL
Activity [2]: inactive
Activity [4]: inactive
Efficacy [5]: 103%
Activity [6]: inactive
IC50 [7]: 0.5 µM
Activity [8]: inactive
Activity [11]: inactive
AUC [12]: 62 µg·h/mL
Activity [13]: 0.7 µM
Activity [14]: inactive
Tmax [15]: 19.8 min
SMILES: CC(C)[C@H](C(=O)Nc1ncc(F)s1)c1ccc(Cl)cc1
Activity [3]: Active
Activity [9]: Active
inhibition [10]: Dose-dependent effect
Activity [16]: inactive
